Starred links: 1 amine or outer side, 2 acyl side, 3 side chain; linkers in the order of their positions; H or OH if unused. Non-standard residues stand in square brackets, D forms with d. Residues, ends and D or L forms follow the SMILES beside them. X4 = O=C([C@H](Cc1cc[nH]n1)N[*:1])[*:2]; 2Thi = N[C@@H](Cc1cccs1)C(=O)O; Orn = NCCC[C@H](N)C(=O)O

The text below walks through data of ChEMBL document CHEMBL3244319, “Angiotensin II analogues. 14. Roles of the imidazole nitrogens of position-6 histidine in pressor activity” (1979).

The species named for the experiment is Rattus norvegicus. The experiment in a line: Pressor activity in rat relative to angiotensin-2. It is filed as functional. The method in brief:
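Male rats, anesthetized with pentobarbital, nephrectomized and treated with pentolinium; blood pressure rise recorded after dosing. Peptides dissolved in normal saline with 0.1% polyvinylpyrrolidone, held in siliconized glass containers. Activity expressed relative to [Asn1,Val5]angiotensin II set at 100.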
The molecule H-DRVYILPF-OH had an Activity of 0.02%.

In turn, H-DRVYIMPF-OH came in with an Activity of 0.2%.

Molecule `CC[C@H](C)[C@H](NC(=O)[C@H](Cc1ccc(O)cc1)NC(=O)[C@@H](NC(=O)[C@H](CCCN=C(N)N)NC(=O)[C@@H](N)CC(=O)O)C(C)C)C(=O)N[C@@H](Cc1c[nH]cn1)C(=O)N1CCC[C@H]1C(=O)N[C@@H](Cc1ccccc1)C(=O)O` displayed an Activity of 4%.

H-DRVYIEPF-OH: the Activity is 0%.

On to `CC[C@H](C)[C@H](NC(=O)[C@H](Cc1ccc(O)cc1)NC(=O)[C@@H](NC(=O)[C@H](CCCN=C(N)N)NC(=O)[C@@H](N)CC(=O)O)C(C)C)C(=O)N[C@@H](Cc1cn(C)cn1)C(=O)N1CCC[C@H]1C(=O)N[C@@H](Cc1ccccc1)C(=O)O`, for which the Activity was found to be 5%.

Turning to `CC[C@H](C)[C@H](NC(=O)[C@H](Cc1ccc(O)cc1)NC(=O)[C@@H](NC(=O)[C@H](CCCN=C(N)N)NC(=O)[C@@H](N)CC(=O)O)C(C)C)C(=O)N[C@@H](Cc1cncn1C)C(=O)N1CCC[C@H]1C(=O)N[C@@H](Cc1ccccc1)C(=O)O`, the Activity amounted to 0.05%.

For H-DRVYIKPF-OH, the Activity is given as 0.1%.

The molecule H-DRVYIAPF-OH gave an Activity of 0.8%.

As for `CC[C@H](C)[C@H](NC(=O)[C@H](Cc1ccc(O)cc1)NC(=O)[C@@H](NC(=O)[C@H](CCCNC(=N)N)NC(=O)[C@@H](N)CC(=O)O)C(C)C)C(=O)N[C@@H](CCCN)C(=O)N1CCC[C@H]1C(=O)N[C@@H](Cc1ccccc1)C(=O)O` (H-DRVYI[Orn]PF-OH), the Activity is 0.03%.

On to H-DRVYIFPF-OH, for which the Activity was found to be 3%.

In the case of `CC[C@H](C)[C@H](NC(=O)[C@H](Cc1ccc(O)cc1)NC(=O)[C@@H](NC(=O)[C@H](CCCNC(=N)N)NC(=O)[C@@H](N)CC(=O)O)C(C)C)C(=O)N[C@@H](Cc1cccs1)C(=O)N1CCC[C@H]1C(=O)N[C@@H](Cc1ccccc1)C(=O)O` (H-DRVYI[2Thi]PF-OH), the Activity came out at 10%.

With `CC[C@H](C)[C@H](NC(=O)[C@H](Cc1ccc(O)cc1)NC(=O)[C@@H](NC(=O)[C@H](CCCNC(=N)N)NC(=O)[C@@H](N)CC(=O)O)C(C)C)C(=O)N[C@@H](Cc1cc[nH]n1)C(=O)N1CCC[C@H]1C(=O)N[C@@H](Cc1ccccc1)C(=O)O` (H-DRVYI[X4]PF-OH), the Activity is given as 57%.

Molecule H-DRVYIRPF-OH displayed an Activity of 0.01%.
